Bioassay records as filed in PubChem.
Hits are enriched below; roughly 1.6% of the tested compounds scored in any of these assays.
T cell HTS = T cell immune modulation candidate. 2C CD8+ T cell-vesicle binding, flow cytometry; active compounds read low. response (vesicle binding), % at 7 µM. actives 0.068% (n = 330,000). AID 2052;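 active = response, share of CD8 T cells binding vesicles, and their 90th percentile fluorescence all below set limits, cut at about 80% in these data, passing the limit was not always enough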;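 note: values below 100% mean blocked vesicle binding to the CD8+ T cells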
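Assay system: 2C TCR transgenic mouse naive CD8+ T cells, MACS-purified | Read-out: CD8+ gate FL2 mean fluorescence as % of same-row positive control | Signal: High-throughput flow cytometry with anti-B7-1 and anti-CD8 staining | Timing: Binding step 1.5 h, 37 °C, antibody labelling 20 min, ice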
HKDC1 inh = HKDC1 (human) hexokinase inhibition; actives 0.16% (n = 340,000); inhibition, % at 20 µM; Q2TB90; recombinant HKDC1, G6PDH/diaphorase resazurin coupled fluorescence;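 active = inhibition above about 35% when tested at 20 µM, limit read from the data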;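 note: plate controls were DMSO wells with enzyme for no effect and DMSO wells lacking enzyme for full effect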
Target sequence (Q2TB90 whole entry, looked up): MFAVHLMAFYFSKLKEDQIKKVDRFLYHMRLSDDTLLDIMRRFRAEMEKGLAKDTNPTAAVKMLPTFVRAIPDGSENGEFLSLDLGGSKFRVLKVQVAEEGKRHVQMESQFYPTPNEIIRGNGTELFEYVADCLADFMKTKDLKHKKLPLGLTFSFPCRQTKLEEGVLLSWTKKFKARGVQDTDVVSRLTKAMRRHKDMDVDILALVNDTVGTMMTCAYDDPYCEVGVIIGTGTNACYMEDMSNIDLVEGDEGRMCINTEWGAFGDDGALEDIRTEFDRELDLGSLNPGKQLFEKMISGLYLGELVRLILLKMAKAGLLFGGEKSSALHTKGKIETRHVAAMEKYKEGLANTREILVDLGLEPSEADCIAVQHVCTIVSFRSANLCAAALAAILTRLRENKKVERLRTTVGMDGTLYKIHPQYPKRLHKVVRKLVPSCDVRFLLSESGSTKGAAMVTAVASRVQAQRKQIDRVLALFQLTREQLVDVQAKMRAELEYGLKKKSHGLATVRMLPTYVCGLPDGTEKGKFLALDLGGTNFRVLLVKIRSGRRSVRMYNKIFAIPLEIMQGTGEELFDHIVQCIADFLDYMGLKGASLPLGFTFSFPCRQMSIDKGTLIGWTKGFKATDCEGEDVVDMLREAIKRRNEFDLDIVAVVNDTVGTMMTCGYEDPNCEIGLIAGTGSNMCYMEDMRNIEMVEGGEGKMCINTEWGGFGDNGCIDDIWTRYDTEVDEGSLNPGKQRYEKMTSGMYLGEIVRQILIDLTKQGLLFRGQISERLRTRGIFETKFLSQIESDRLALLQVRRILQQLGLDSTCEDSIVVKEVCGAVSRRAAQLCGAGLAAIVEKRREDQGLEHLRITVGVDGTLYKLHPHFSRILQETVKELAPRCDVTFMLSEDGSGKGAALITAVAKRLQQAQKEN
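Assay system – recombinant HKDC1 (HK5) hexokinase enzyme, produced in-house · Input – HKDC1 at 5 µg/mL · Reagent – glucose plus 1 mM ATP as hexokinase substrates · Timing – 90 min reaction incubation at room temperature, dark · Measured by – G6PDH/diaphorase-coupled fluorescence, 1 mM NADP, 100 µM resazurin, 525/613 nm · Benchmarks – DMSO-enzyme wells negative, buffer-substituted wells positive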
PKA-R1A activ = activates the PKA-R1A holoenzyme complex. P00514+P68181. PKA-R1A dissociation, Cy5-IP20 fluorescence polarization; scaled: DMSO 0%, 113 µM cGMP 100%. activation, % at 11.4 µM. actives 0.083% (n = 340,000). AID 504707;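 active = percent activation above the mean of all tested compounds plus 3 SD, cut at about 19% in these data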;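 note: higher means more PKAc released from R1A so a rise in polarization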
PKA-R2B activ = PKA-R2B complex activation; P22694+P31323; PKA-R2B holoenzyme dissociation, Cy5-IP20 fluorescence polarization; R2B truncated from residue 108, S112A mutant; 0% DMSO only, 100% 113 µM cGMP; activation, % at 11.4 µM; actives 0.079% (n = 340,000); AID 504700;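 active = activation above a cutoff set at the mean over all compounds plus 3 SD, cut at about 18% in these data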;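 note: higher means more holoenzyme dissociation and a rise in polarization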
ATG4B inh = blocks human ATG4B protease cleavage of LC3 substrate | Q9Y4P1 | inhibition, % at 8.33 µM | ATG4B cleavage of LC3-PLA2, NBD-HPC fluorescence, 1 h | actives 0.51% (n = 340,000) | AID 504462; in the data active = inhibition above about 40%
PfGluPho inh = PfG6PD (Plasmodium falciparum) enzyme inhibition; PfGluPho enzyme, NADPH resazurin-diaphorase fluorescence; inhibition, % at 20 µM; actives 0.78% (n = 350,000);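 active = inhibition reaching at least a set limit at 20 µM in the primary screen, cut at about 59% in these data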;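 note: 0% = DMSO wells with substrate and 100% = DMSO wells lacking glucose-6-phosphate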
PfGluPho conf = PfG6PD inhibition, single-dose confirmed; recombinant PfGluPho, NADPH-diaphorase-resazurin fluorescence; inhibition, % at 20 µM; shares compounds with PfGluPho inh; AID 504753; actives 34% (n = 2,400);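 active = inhibition of at least 50% at 20 µM in any single replicate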;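 note: 0% = DMSO with substrate and 100% = DMSO lacking glucose-6-phosphate substrate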
Diaph ctr 10uM = inhibits diaphorase or oxidizes, flagging false PfG6PD hits; diaphorase-coupled resazurin reduction, fluorescence, NADPH 10 uM; inhibition, % at 20 µM; actives 39% (n = 820); shares compounds with PfGluPho inh; AID 504862;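 active = average inhibition reaching 50% or more with the compound at 20 µM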;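 note: resorufin red fluorescence formed as diaphorase reduces resazurin using NADPH; 0% = DMSO with enzyme and 100% = DMSO without enzyme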
Diaphorase 30uM = inhibits diaphorase or oxidizes, flagging false PfG6PD hits; shares compounds with PfGluPho inh; Diaphorase/resazurin coupled assay, resorufin fluorescence, 30 uM NADPH; inhibition, % at 20 µM; actives 29% (n = 820); AID 504863;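 active = inhibition averaging 50% or more, tested at 20 µM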;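 note: 0% = DMSO with enzyme and 100% = DMSO wells lacking diaphorase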
* marks the source's active call; other numbers are inactive results; x = no result given.

SMILES	T cell HTS	HKDC1 inh	PKA-R1A activ	PKA-R2B activ	ATG4B inh	PfGluPho inh	PfGluPho conf	others
O=C(Nc1nc(-c2ccccn2)cs1)c1cccc(S(=O)(=O)N2CCOCC2)c1	244	3	-7	0	2	28	x
Cc1ccc(NC(=O)COc2cccc3c2OC(C)(C)C3)c(O)c1	319	-5	8	-7	-5	2	x
Cc1c(C(=O)Nc2ccc3c(c2)OCO3)oc2ccccc12	279	0	13	4	-4	61*	-3
Clc1ccc(OCc2nnc(SCc3nc4ccccc4[nH]3)n2Cc2ccco2)cc1	186	5	3	-5	-7	-3	x
Cc1ccc(-n2c(N)c(C(=O)NCc3cccnc3)sc2=S)cc1	165	-7	-10	4	-7	68*	7
OCc1ccccc1SSc1ccccc1CO	367	-1	x	x	-6	67*	54*	Diaph ctr 10uM=-19;Diaphorase 30uM=14
Cc1cc(C)nc(Nc2n[nH]c(-c3ccc(N)cc3)n2)n1	987	-2	-13	-5	-11	-8	x
O=C(NCc1ccco1)c1cccnc1Cl	219	-12	1	0	-12	1	x
Cc1ccc(Nc2nnc(-c3ccc4c(c3)OCO4)o2)c(C)c1	202	1	-7	0	-9	70*	39
Cc1cc(C)c(S(=O)(=O)c2cccc(Br)c2C)c(Cl)n1	184	1	-2	0	-3	69*	22
Cn1c(=O)n(Cc2ccccc2Cl)c(=O)c2c1[nH]c(=S)n2C	53	-5	-9	1	-3	60*	33
O=S(=O)(c1ccccc1)N(F)S(=O)(=O)c1ccccc1	486	-1	5	-5	-8	-1	x
COc1ccc(Oc2cccc(Cl)c2CNC(=O)c2ccccc2C(=O)O)cc1	256	-1	x	x	-3	-17	x
COC(=O)Cn1c2ccc(Cl)cc2c2nc(C)sc21	215	-34	-2	-5	-5	13	x
CC(=O)c1ccc(NC(=O)C2Cc3ccccc3CN2C(=O)c2ccccc2)cc1 (stereo not drawn)	369	-7	-9	-8	0	68*	37
Cc1nc(N2CCC(C)CC2)c2oc3ccccc3c2n1	136	-2	-3	-6	30	-15	x
Cc1ccc(S(=O)(=O)NC(=O)Nc2ccc(N(C)C)cc2)cc1	526	9	-120	-108	-3	73*	21
CC1=NOC(=O)/C1=C\c1ccc(-c2ccc(Cl)c(C(=O)O)c2)o1	x	-2	-16	-12	8	12	x
COc1ccc(O)c(C(=O)C2c3ccccc3C(=O)N2c2ccc(C)cc2)c1 (stereo not drawn)	254	3	1	-2	-3	66*	-6
COc1ccc2[nH]c(=O)c(CN(Cc3ccccc3)C(=S)NCC3CCCO3)cc2c1 (stereo not drawn)	230	18	-13	3	-5	-2	x
CCOC(=O)[C@H]1[C@H]2COc3ccc(Br)cc3[C@@H]2N2C(=O)c3ccc(Cl)cc3NC(=O)[C@@]12C	647	-1	6	0	3	-16	x
COc1ccccc1/C=N/NC(=O)CC(=O)Nc1ccc(Cl)c(Cl)c1	288	5	-4	-9	-14	106*	44
O=C1OC(c2ccccc2)(c2ccc3cc(O)ccc3c2)c2ccccc21 (stereo not drawn)	x	15	6	-5	-2	62*	-10
CC1(C)CC(=O)C=C(c2n[nH]nc2-c2ccc(F)c(F)c2)C1	x	x	-8	0	x	-1	x
Cc1ccc2nc(-c3ccc4c(c3)OCCO4)cn2c1	416	3	0	3	-1	109*	58*	Diaph ctr 10uM=74*;Diaphorase 30uM=61*
SMILES	T cell HTS	HKDC1 inh	PKA-R1A activ	PKA-R2B activ	ATG4B inh	PfGluPho inh	PfGluPho conf	others
COc1cc(CNc2ccc3[nH]c(=O)[nH]c3c2)cc(Cl)c1OCC(=O)NC(C)(C)C	198	11	0	-14	-8	83*	38
CCn1c(=O)n(CC)c2cc(S(=O)(=O)N3CCc4ccccc43)ccc21	388	-10	-6	-8	-1	78*	44
S=c1[nH]c(-c2ccccc2)cn1/N=C/c1cccs1	595	-2	-10	-6	1	63*	27
COc1ccc(C(=O)OCCN2CCN(C3=NS(=O)(=O)c4ccccc43)CC2)cc1OC	236	3	2	4	-6	11	x
COc1ccccc1NC(=O)c1ccc2[nH]c(C)c(C)c2c1	191	-4	-12	8	-9	81*	32
COc1ccc(-c2cc3nc(C)cc(C)n3n2)cc1	144	-1	11	-2	-11	61*	20
CC(C)c1ccccc1-n1c(SCc2cc(=O)oc3ccc4ccccc4c23)nnc1-c1cccnc1	129	10	-1	3	-10	61*	-15
Cc1cccn2c(=O)c3cc(C(=O)NC4CCCC4)c(=N)n(Cc4ccc(F)cc4)c3nc12	282	2	3	-7	2	64*	-10
COc1ccc(NS(=O)(=O)c2ccc(C(=O)N(C)Cc3cccs3)cc2)cc1	x	2	10	0	-4	-28	x
CC(=O)N(Cc1c(C)nn(-c2ccccc2)c1Cl)c1ccc(Cl)cc1	172	2	0	-2	-11	-7	x
CCOC(COC(=O)c1ccccc1C(=O)O)c1ccccc1 (stereo not drawn)	x	x	-6	-15	x	-19	x
COc1cc(N=Cc2c(CO)cnc(C)c2O)cc(OC)c1OC	296	1	-3	2	3	63*	68*	Diaph ctr 10uM=-25;Diaphorase 30uM=-17
O=C(OC1CO[C@H]2O[C@@H]1[C@H](OC(=O)c1ccccc1)[C@H]2OC(=O)c1ccccc1)c1ccccc1 (stereo partly drawn)	711	-2	x	x	2	5	x
CCc1cccc(C)c1NC(=O)COC(=O)CSCc1ccccc1	332	-7	1	-7	2	10	x
CC1=C(C(=O)Nc2cccc(C(=O)NCc3ccc(F)cc3)c2)SCCO1	374	3	0	-8	8	8	x
Cc1cc2oc(=O)cc(CSc3nc(N)cc(N)n3)c2cc1C(C)C	258	8	-3	-2	-8	-19	x
